ChEMBL document CHEMBL5712088, “Pharmacological inhibition of G9a/GLP restores cognition and reduces oxidative stress, neuroinflammation and β-Amyloid plaques in an early-onset Alzheimer's disease mouse model” (2019)
Activity calls are given as the source filed them. The rule behind the calls is not given here.

Experiments:
Mus musculus [1] = assay: Neuroprotective activity in 5XFAD mouse assessed as increase in NRF2 protein level at 5 mg/kg/day, po for 4 weeks by Western blot analysis; assay type: functional, organism-based
Outline: (§1)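 Hippocampal lysates, with protease and phosphatase inhibitors, from 8-month-old male 5XFAD mice after 4 weeks at 5 mg/kg/day in drinking water. 15 μg protein resolved on 8-12% SDS-PAGE and blotted to PVDF. Blocked 1 h, primary antibody overnight at 4°C, HRP secondary, ECL detection. Values expressed as % of Wt control. n = 4 per group.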

Mus musculus [2] = assay: Neuroprotective activity in 5XFAD mouse assessed as distance in zone-periphery at 5 mg/kg/day, po for 4 weeks by open field test (reference value: 1450.05+/-133.56 cm); assay type: functional
Mus musculus [3] = assay: Neuroprotective activity in 5XFAD mouse assessed as distance in zone-center at 5 mg/kg/day, po for 4 weeks by open field test (reference value: 87.64+/-8.21 cm); assay type: functional
Mus musculus [4] = assay: Neuroprotective activity in 5XFAD mouse assessed as restoration of locomotor activity at 5 mg/kg/day, po for 4 weeks by open field test (reference value: 1672.36+/-68.84 cm); assay type: functional
Mus musculus [5] = assay: Neuroprotective activity in 5XFAD mouse assessed as increase in vertical activity by measuring number of rearings at 5 mg/kg/day, po for 4 weeks by open field test (reference value: 9.9+/-0.66); assay type: functional
Mus musculus [6] = assay: Neuroprotective activity in 5XFAD mouse assessed as increase in grooming at 5 mg/kg/day, po for 4 weeks by open field test (reference value: 1.2+/-0.25); assay type: functional
Mus musculus [7] = assay: Neuroprotective activity in 5XFAD mouse assessed as defecations at 5 mg/kg/day, po for 4 weeks by open field test (reference value: 0.80+/-0.20 No_Unit); assay type: functional
Mus musculus [8] = assay: Neuroprotective activity in 5XFAD mouse assessed as urinations at 5 mg/kg/day, po for 4 weeks by open field test (reference value: 0); assay type: functional
Mus musculus [9] = assay: Neuroprotective activity in 5XFAD mouse model assessed as reduced cognitive deficit in short term memory at 5 mg/kg/day, po for 4 weeks by novel object recognition test; assay type: functional, organism-based
Outline: (§2)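 8-month-old male 5XFAD mice after 4 weeks of 5 mg/kg/day in drinking water. Two-arm 90° maze, habituated 10 min/day for 3 days. 10 min acquisition with two identical objects, then one object replaced after 2 h (short-term) or 24 h (long-term). DI = (TN−TO)/(TN+TO), exploration ≤2 cm. Objects counterbalanced.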

Mus musculus [10] = assay: Neuroprotective activity in 5XFAD mouse model assessed as reduced cognitive deficit in long term memory at 5 mg/kg/day, po for 4 weeks by novel object recognition test; assay type: functional, organism-based; outline: as §2
Mus musculus [11] = assay: Neuroprotective activity in cognitive impairment of 5XFAD mouse model assessed as increase in discrimination index at 5 mg/kg/day, po for 4 weeks by novel object location test; assay type: functional, organism-based
Outline: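 Object location task in 8-month-old male 5XFAD mice after 4 weeks of 5 mg/kg/day in drinking water. Sessions video-recorded from above. Time sniffing the relocated object (TN) versus the object in the familiar location (TO) was scored. DI = (TN-TO)/(TN+TO).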

Mus musculus [12] = assay: Antialzheimer activity in 5XFAD mouse model assessed as reduction of 5-mC global level in DNA at 5 mg/kg/day, po for 4 weeks; assay type: functional, organism-based
Outline: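 8-month-old male 5XFAD mice dosed 5 mg/kg/day via drinking water (1,8% hydroxypropyl-β-cyclodextrin vehicle), 4 weeks. Hippocampal DNA assayed for global 5-mC or 5-hmC by antibody-based ELISA-like colorimetric kit, absorbance 450 nm. Quantified against a standard curve of five control DNA dilutions (0.5–10 ng). n = 4 per group.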

Mus musculus [13] = assay: Neuroprotective activity in 5XFAD mouse assessed as reduction in H3K9me2 level at 5 mg/kg/day, po for 4 weeks by Western blot analysis; assay type: functional, organism-based; outline: as §1
Mus musculus [14] = assay: Neuroprotective activity in 5XFAD mouse assessed as increase in Hmox1 gene expression level at 5 mg/kg/day, po for 4 weeks by RT-PCR analysis; assay type: functional, organism-based
Outline: (§3)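 Male 5XFAD mice, 8 months old, given 5 mg/kg/day in drinking water with 1,8% 2-hydroxypropyl-β-cyclodextrin for 4 weeks. Hippocampus collected one day after behavioural testing. Trizol RNA, 2 μg reverse-transcribed, TaqMan qPCR with 18 ng cDNA per reaction. ΔΔCt normalized to housekeeping gene. n = 4-6 (Hmox1: 3-6) per group. One-way ANOVA with Dunnett.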

Mus musculus [15] = assay: Neuroprotective activity in 5XFAD mouse assessed as increase in SOD1 protein level at 5 mg/kg/day, po for 4 weeks by Western blot analysis; assay type: functional, organism-based; outline: as §1
Mus musculus [16] = assay: Neuroprotective activity in 5XFAD mouse assessed as increase in GPX1 protein level at 5 mg/kg/day, po for 4 weeks by Western blot analysis; assay type: functional, organism-based; outline: as §1
Mus musculus [17] = assay: Antioxidant activity in 5XFAD mouse hippocampus assessed as decrease in ROS level at 5 mg/kg/day, po for 4 weeks; assay type: functional, organism-based
Outline: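 Hippocampal homogenates from 8-month-old male 5XFAD mice after 4 weeks of 5 mg/kg/day in drinking water (cyclodextrin vehicle). H2O2 concentration measured with a hydrogen peroxide assay kit as an oxidative stress index. n = 3 per group, mean ± SEM.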

Mus musculus [18] = assay: Anti-neuro inflammatory activity in 5XFAD mouse assessed as reduction in Il-6 mRNA expression at 5 mg/kg/day, po for 4 weeks by RT-PCR analysis; assay type: functional, organism-based; outline: as §3
Mus musculus [19] = assay: Anti-neuro inflammatory activity in 5XFAD mouse assessed as reduction in TNF-alpha mRNA expression at 5 mg/kg/day, po for 4 weeks by RT-PCR analysis; assay type: functional, organism-based; outline: as §3
Mus musculus [20] = assay: Anti-neuro inflammatory activity in 5XFAD mouse assessed as Cxcl10 mRNA expression at 5 mg/kg/day, po for 4 weeks by RT-PCR analysis; assay type: functional, organism-based; outline: as §3
Mus musculus [21] = assay: Neuroprotective activity in 5XFAD mouse assessed as no change in Mcp1 mRNA expression at 5 mg/kg/day, po for 4 weeks by RT-PCR analysis; assay type: functional, organism-based; outline: as §3
Mus musculus [22] = assay: Neuroprotective activity in 5XFAD mouse assessed as reduction in GFAP protein level by measuring fluorescence intensity at 5 mg/kg/day, po for 4 weeks by immunostaining analysis; assay type: functional, organism-based
Mus musculus [23] = assay: Neuroprotective activity in 5XFAD mouse assessed as no change in IBA1 protein level at 5 mg/kg/day, po for 4 weeks by immunostaining analysis; assay type: functional, organism-based
Mus musculus [24] = assay: Neuroprotective activity in 5XFAD mouse assessed as increase in synaptophysin protein level at 5 mg/kg/day, po for 4 weeks by Western blot analysis; assay type: functional, organism-based; outline: as §1
Mus musculus [25] = assay: Neuroprotective activity in 5XFAD mouse assessed as increase in postsynaptic density protein 95 level at 5 mg/kg/day, po for 4 weeks by Western blot analysis; assay type: functional, organism-based; outline: as §1
Mus musculus [26] = assay: Neuroprotective activity in 5XFAD mouse assessed as increase in BDNF protein level at 5 mg/kg/day, po for 4 weeks by Western blot analysis; assay type: functional, organism-based; outline: as §1
Mus musculus [27] = assay: Neuroprotective activity in 5XFAD mouse assessed as Ngf gene expression at 5 mg/kg/day, po for 4 weeks by RT-PCR analysis; assay type: functional, organism-based; outline: as §3
Mus musculus [28] = assay: Neuroprotective activity in 5XFAD mouse assessed as Vgf gene expression at 5 mg/kg/day, po for 4 weeks by RT-PCR analysis; assay type: functional, organism-based; outline: as §3
Mus musculus [29] = assay: Neuroprotective activity in 5XFAD mouse assessed as number of beta-amyloid plaques at 5 mg/kg/day, po for 4 weeks relative to control; assay type: functional
Outline: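 Male 5XFAD mice, 8 months old, received 5 mg/kg/day in drinking water for 4 weeks. 30 μm brain sections rehydrated in PBS, then stained with 0.3% Thioflavin-S for 20 min at room temperature in the dark.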

Mus musculus [30] = assay: Antialzheimer activity in 5XFAD mouse model assessed as increase in 5-hmC global level in DNA at 5 mg/kg/day, po for 4 weeks

`COc1cc2c(NC3CCN(C(C)C)CC3)nc(N3CCC(F)(F)CC3)nc2cc1OCCCN1CCCC1` was tested. Which Activity (Mus musculus [1]) did it give?
The Activity was “Active”.

And the Activity (Mus musculus [2])?
Its Activity is 1623.83 cm.

What about the Activity (Mus musculus [3]) of the same molecule?
The Activity was 92.74 cm.

And the Activity (Mus musculus [4])?
Its Activity is 2030.46 cm.

And the Activity (Mus musculus [5])?
The Activity was 14.29.

And the Activity (Mus musculus [6])?
The Activity was 3.71.

What about the Activity (Mus musculus [7]) of the same molecule?
The Activity was 0.86.

What about the Activity (Mus musculus [8]) of the same molecule?
Its Activity is 0.

And the Activity (Mus musculus [9])?
Its Activity is “Active”.

What about the Activity (Mus musculus [10]) of the same molecule?
The Activity was “Active”.

And the Activity (Mus musculus [11])?
The Activity was “Active”.

And the Activity (Mus musculus [12])?
The Activity was “Active”.

And the Activity (Mus musculus [13])?
The Activity was “Active”.

What about the Activity (Mus musculus [14]) of the same molecule?
Its Activity is “Active”.

And the Activity (Mus musculus [15])?
The Activity was “Active”.

And the Activity (Mus musculus [16])?
The Activity was “Active”.

And the Activity (Mus musculus [17])?
The Activity was “Active”.

And the Activity (Mus musculus [18])?
Its Activity is “Active”.

What about the Activity (Mus musculus [19]) of the same molecule?
The Activity was “Active”.

What about the Activity (Mus musculus [20]) of the same molecule?
The Activity was “inactive”.

And the Activity (Mus musculus [21])?
The Activity was “inactive”.

And the Activity (Mus musculus [22])?
Its Activity is “Active”.

What about the Activity (Mus musculus [23]) of the same molecule?
The Activity was “inactive”.

What about the Activity (Mus musculus [24]) of the same molecule?
The Activity was “Active”.

What about the Activity (Mus musculus [25]) of the same molecule?
Its Activity is “Active”.

And the Activity (Mus musculus [26])?
The Activity was “Active”.

What about the Activity (Mus musculus [27]) of the same molecule?
The Activity was “Active”.

And the Activity (Mus musculus [28])?
The Activity was “Active”.

What about the Activity (Mus musculus [29]) of the same molecule?
The Activity was 45%.

What about the Activity (Mus musculus [30]) of the same molecule?
Its Activity is “Active”.
